From ChEMBL document CHEMBL1759916, “Bicyclo[2.2.2]octyltriazole inhibitors of 11β-hydoxysteroid dehydrogenase type 1. Pharmacological agents for the treatment of metabolic syndrome” (Bioorg Med Chem Lett, 2011)

Molecular target: T1, 11-beta-hydroxysteroid dehydrogenase type 2 (Homo sapiens, UniProt P80365)
T1 sequence (P80365 whole entry): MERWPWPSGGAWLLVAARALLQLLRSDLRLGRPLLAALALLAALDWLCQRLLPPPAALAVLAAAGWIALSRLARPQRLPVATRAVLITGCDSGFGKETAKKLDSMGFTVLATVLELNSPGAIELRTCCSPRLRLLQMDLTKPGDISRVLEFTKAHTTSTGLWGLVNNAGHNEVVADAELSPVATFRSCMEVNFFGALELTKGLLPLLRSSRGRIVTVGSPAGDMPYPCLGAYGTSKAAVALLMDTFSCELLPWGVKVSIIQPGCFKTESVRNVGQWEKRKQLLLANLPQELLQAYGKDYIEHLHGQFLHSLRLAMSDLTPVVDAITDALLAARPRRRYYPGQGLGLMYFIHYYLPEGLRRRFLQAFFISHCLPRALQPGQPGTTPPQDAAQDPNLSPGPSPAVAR
Assay: Inhibition of human 11beta-HSD2 expressed in CHO-K1 cells assessed as conversion of [3H]-cortisol to [3H]-cortisone by scintillation proximity assay
Format: cell-based
Conditions: not given

| IC50 | Compound |
| --- | --- |
| > 4000 nM | Cn1c(-c2ccccc2C(F)(F)F)nnc1C12CCC(CNS(C)(=O)=O)(CC1)CC2 |
| > 4000 nM | CCS(=O)(=O)NCC12CCC(c3nnc(-c4ccccc4C(F)(F)F)n3C)(CC1)CC2 |
| 1300 nM | CC(F)CCCC12CCC(c3nnc(-c4ccccc4C(F)(F)F)n3C)(CC1)CC2 (stereo unspecified) |
| 4000 nM | CC(=O)CCCC12CCC(c3nnc(-c4ccccc4C(F)(F)F)n3C)(CC1)CC2 |
| > 4000 nM | Cn1c(-c2ccccc2C(F)(F)F)nnc1C12CCC(CCS(=O)(=O)C(C)(C)C)(CC1)CC2 |
| > 4000 nM | CCS(=O)(=O)CCC12CCC(c3nnc(-c4cccc(Cl)c4)n3C)(CC1)CC2 |
| > 4000 nM | CCS(=O)(=O)CCC12CCC(c3nnc(-c4ccccc4C)n3C)(CC1)CC2 |
| > 4000 nM | CCS(=O)(=O)CCC12CCC(c3nnc(-c4ccc(O)cc4Cl)n3C)(CC1)CC2 |

Tested on: not listed separately
Assay: Clearance in C57 mouse at 2 mg/kg, iv
Format: ADME, organism-based
Design: dose 2 mg/kg, route intravenous
Conditions: in vivo
In short: (§1)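 Mouse PK from 2 mg/kg IV and 10 mg/kg oral dosing. The PO AUC is reported normalized to dose.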

| clearance | Compound |
| --- | --- |
| 21 mL/min/kg | CC(=O)CCCC12CCC(c3nnc(-c4ccccc4C(F)(F)F)n3C)(CC1)CC2 |

Tested on: Mus musculus
Assay: Inhibition of 11beta-HSD1 in ICR mouse assessed as inhibition of conversion of [3H]-cortisone to [3H]-cortisol at 10 mg/kg, po administered 16 hrs before [3H]-cortisone challenge
Format: functional
Conditions: not given
In short: (§2)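 Mouse pharmacodynamic model. Compound given 10 mg/kg PO, then 3H-cortisone by tail vein injection 1, 4 or 16 h after dosing. […] Plasma compound levels were measured after the PD studies.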

| Compound | inhibition in vivo at 10 mg/kg |
| --- | --- |
| Cn1c(-c2ccccc2C(F)(F)F)nnc1C12CCC(CNS(C)(=O)=O)(CC1)CC2 | 27% |
| CCS(=O)(=O)NCC12CCC(c3nnc(-c4ccccc4C(F)(F)F)n3C)(CC1)CC2 | 50% |
| CC(F)CCCC12CCC(c3nnc(-c4ccccc4C(F)(F)F)n3C)(CC1)CC2 (stereo unspecified) | 51% |
| CC(=O)CCCC12CCC(c3nnc(-c4ccccc4C(F)(F)F)n3C)(CC1)CC2 | 32% |
| Cn1c(-c2ccccc2C(F)(F)F)nnc1C12CCC(CCS(=O)(=O)C(C)(C)C)(CC1)CC2 | 10% |
| CCS(=O)(=O)CCC12CCC(c3nnc(-c4ccccc4C)n3C)(CC1)CC2 | 30% |
| CCS(=O)(=O)CCC12CCC(c3nnc(-c4ccc(O)cc4Cl)n3C)(CC1)CC2 | 14% |

Tested on: not listed separately
Assay: Bioavailability in C57 mouse at 2 mg/kg, iv and 10 mg/kg, po
Format: ADME, organism-based
Conditions: in vivo
In short: as §1

| bioavailability | Compound |
| --- | --- |
| 25% | CC(=O)CCCC12CCC(c3nnc(-c4ccccc4C(F)(F)F)n3C)(CC1)CC2 |

Molecular target: T2, 11-beta-hydroxysteroid dehydrogenase type 2 (Mus musculus, UniProt P51661)
T2 sequence (P51661 whole entry): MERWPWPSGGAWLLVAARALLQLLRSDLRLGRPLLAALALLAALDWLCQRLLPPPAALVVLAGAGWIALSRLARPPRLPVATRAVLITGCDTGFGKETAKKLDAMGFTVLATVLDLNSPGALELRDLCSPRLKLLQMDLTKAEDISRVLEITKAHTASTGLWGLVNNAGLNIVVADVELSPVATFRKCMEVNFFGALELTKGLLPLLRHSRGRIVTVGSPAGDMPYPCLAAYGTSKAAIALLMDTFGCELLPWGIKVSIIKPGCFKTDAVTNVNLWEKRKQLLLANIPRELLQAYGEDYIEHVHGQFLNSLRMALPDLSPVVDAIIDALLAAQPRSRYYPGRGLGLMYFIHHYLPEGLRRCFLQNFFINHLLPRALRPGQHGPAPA
Assay: Inhibition of mouse 11beta-HSD2 expressed in CHO-K1 cells assessed as conversion of [3H]-cortisol to [3H]-cortisone by scintillation proximity assay
Format: cell-based
Conditions: not given
In short: (§3)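 Scintillation proximity assay (SPA). IC50 values are the average of two determinations.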

| IC50 | Compound |
| --- | --- |
| > 4000 nM | Cn1c(-c2ccccc2C(F)(F)F)nnc1C12CCC(CNS(C)(=O)=O)(CC1)CC2 |
| > 4000 nM | CCS(=O)(=O)NCC12CCC(c3nnc(-c4ccccc4C(F)(F)F)n3C)(CC1)CC2 |
| > 4000 nM | CC(F)CCCC12CCC(c3nnc(-c4ccccc4C(F)(F)F)n3C)(CC1)CC2 (stereo unspecified) |
| > 4000 nM | CC(=O)CCCC12CCC(c3nnc(-c4ccccc4C(F)(F)F)n3C)(CC1)CC2 |
| > 4000 nM | Cn1c(-c2ccccc2C(F)(F)F)nnc1C12CCC(CCS(=O)(=O)C(C)(C)C)(CC1)CC2 |
| > 4000 nM | CCS(=O)(=O)CCC12CCC(c3nnc(-c4cccc(Cl)c4)n3C)(CC1)CC2 |
| > 4000 nM | CCS(=O)(=O)CCC12CCC(c3nnc(-c4ccccc4C)n3C)(CC1)CC2 |
| > 4000 nM | CCS(=O)(=O)CCC12CCC(c3nnc(-c4ccc(O)cc4Cl)n3C)(CC1)CC2 |

Molecular target: 11-beta-hydroxysteroid dehydrogenase 1 (Mus musculus, UniProt P50172)
Assay: Inhibition of mouse 11beta-HSD1 expressed in CHO-K1 cells assessed as conversion of [3H]-cortisone to [3H]-cortisol by scintillation proximity assay
Format: cell-based
Conditions: not given

11-beta-hydroxysteroid dehydrogenase 1 (Mus musculus, UniProt P50172), sequence (P50172 whole entry): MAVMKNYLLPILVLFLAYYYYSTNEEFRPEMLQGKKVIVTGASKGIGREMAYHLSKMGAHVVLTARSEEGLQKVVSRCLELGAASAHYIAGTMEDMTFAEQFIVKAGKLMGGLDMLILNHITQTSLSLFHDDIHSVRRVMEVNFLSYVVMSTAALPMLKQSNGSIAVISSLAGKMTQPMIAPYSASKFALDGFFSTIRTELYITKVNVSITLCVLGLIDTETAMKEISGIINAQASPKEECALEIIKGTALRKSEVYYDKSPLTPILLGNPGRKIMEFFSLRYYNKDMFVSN

| IC50 | Compound |
| --- | --- |
| 4 nM | Cn1c(-c2ccccc2C(F)(F)F)nnc1C12CCC(CNS(C)(=O)=O)(CC1)CC2 |
| 2.9 nM | CCS(=O)(=O)NCC12CCC(c3nnc(-c4ccccc4C(F)(F)F)n3C)(CC1)CC2 |
| < 1 nM | CC(F)CCCC12CCC(c3nnc(-c4ccccc4C(F)(F)F)n3C)(CC1)CC2 (stereo unspecified) |
| 1.3 nM | CC(=O)CCCC12CCC(c3nnc(-c4ccccc4C(F)(F)F)n3C)(CC1)CC2 |
| 6.3 nM | Cn1c(-c2ccccc2C(F)(F)F)nnc1C12CCC(CCS(=O)(=O)C(C)(C)C)(CC1)CC2 |
| 1100 nM | CCS(=O)(=O)CCC12CCC(c3nnc(-c4cccc(Cl)c4)n3C)(CC1)CC2 |
| 3 nM | CCS(=O)(=O)CCC12CCC(c3nnc(-c4ccc(O)cc4Cl)n3C)(CC1)CC2 |

Tested on: Mus musculus
Assay: Inhibition of 11beta-HSD1 in ICR mouse assessed as inhibition of conversion of [3H]-cortisone to [3H]-cortisol at 10 mg/kg, po administered 4 hrs before [3H]-cortisone challenge
Format: functional
Conditions: not given
In short: as §2

| Compound | inhibition in vivo at 10 mg/kg |
| --- | --- |
| Cn1c(-c2ccccc2C(F)(F)F)nnc1C12CCC(CNS(C)(=O)=O)(CC1)CC2 | 73% |
| CCS(=O)(=O)NCC12CCC(c3nnc(-c4ccccc4C(F)(F)F)n3C)(CC1)CC2 | 95% |
| CC(F)CCCC12CCC(c3nnc(-c4ccccc4C(F)(F)F)n3C)(CC1)CC2 (stereo unspecified) | 96% |
| CC(=O)CCCC12CCC(c3nnc(-c4ccccc4C(F)(F)F)n3C)(CC1)CC2 | 90% |
| Cn1c(-c2ccccc2C(F)(F)F)nnc1C12CCC(CCS(=O)(=O)C(C)(C)C)(CC1)CC2 | 65% |
| CCS(=O)(=O)CCC12CCC(c3nnc(-c4ccccc4C)n3C)(CC1)CC2 | 86% |
| CCS(=O)(=O)CCC12CCC(c3nnc(-c4ccc(O)cc4Cl)n3C)(CC1)CC2 | 26% |

Molecular target: 11-beta-hydroxysteroid dehydrogenase 1 (Homo sapiens, UniProt P28845)
Assay: Inhibition of human 11beta-HSD1 expressed in CHO-K1 cells assessed as conversion of [3H]-cortisone to [3H]-cortisol by scintillation proximity assay
Format: cell-based
Conditions: not given
In short: as §3

11-beta-hydroxysteroid dehydrogenase 1 (Homo sapiens, UniProt P28845), sequence (P28845 whole entry): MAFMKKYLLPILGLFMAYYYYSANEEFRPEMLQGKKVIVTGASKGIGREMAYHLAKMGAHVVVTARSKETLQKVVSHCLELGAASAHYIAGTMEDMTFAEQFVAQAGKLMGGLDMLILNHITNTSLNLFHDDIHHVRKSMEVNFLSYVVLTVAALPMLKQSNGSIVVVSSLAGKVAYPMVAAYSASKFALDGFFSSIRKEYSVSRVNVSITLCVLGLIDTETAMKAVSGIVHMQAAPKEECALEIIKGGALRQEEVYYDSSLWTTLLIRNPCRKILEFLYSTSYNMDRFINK

| IC50 | Compound |
| --- | --- |
| 30 nM | Cn1c(-c2ccccc2C(F)(F)F)nnc1C12CCC(CNS(C)(=O)=O)(CC1)CC2 |
| 20 nM | CCS(=O)(=O)NCC12CCC(c3nnc(-c4ccccc4C(F)(F)F)n3C)(CC1)CC2 |
| < 1 nM | CC(F)CCCC12CCC(c3nnc(-c4ccccc4C(F)(F)F)n3C)(CC1)CC2 (stereo unspecified) |
| 1.2 nM | CC(=O)CCCC12CCC(c3nnc(-c4ccccc4C(F)(F)F)n3C)(CC1)CC2 |
| 5.4 nM | Cn1c(-c2ccccc2C(F)(F)F)nnc1C12CCC(CCS(=O)(=O)C(C)(C)C)(CC1)CC2 |
| 900 nM | CCS(=O)(=O)CCC12CCC(c3nnc(-c4cccc(Cl)c4)n3C)(CC1)CC2 |
| 2.8 nM | CCS(=O)(=O)CCC12CCC(c3nnc(-c4ccc(O)cc4Cl)n3C)(CC1)CC2 |
